# Laboratory results taken from ChEMBL document CHEMBL3232994, “Searching for new derivatives of neocryptolepine: synthesis, antiproliferative, antimicrobial and antifungal activities” (Eur J Med Chem, 2014).
# Calls of active or inactive are those of the source. The rule behind the calls is not given here.
# How the values were obtained:
# [1] = test system: Bacillus cereus; test: Antibacterial activity against Bacillus cereus ATCC 11778 assessed as growth inhibition after 18 hrs by two-fold serial dilution method; format: functional; details: ATCC 11778, 18 h
# In short: (§1)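 Twofold serial agar dilution on Mueller–Hinton II agar per CLSI. Final inoculum 10⁴ CFU/mL, except Enterococcus hirae ATCC 10541 at 10⁵ CFU/mL. MIC read after 18 h at 35 °C.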
# [2] = test system: Enterococcus hirae; test: Antibacterial activity against Enterococcus hirae ATCC 10541 assessed as growth inhibition after 18 hrs by two-fold serial dilution method; format: functional; details: ATCC 10541, 18 h; in short: as §1
# [3] = test system: Micrococcus luteus; test: Antibacterial activity against Micrococcus luteus ATCC 10240 assessed as growth inhibition after 18 hrs by two-fold serial dilution method; format: functional; details: ATCC 10240, 18 h; in short: as §1
# [4] = test system: Candida albicans; test: Antifungal activity against Candida albicans ATCC 10231 assessed as growth inhibition after 18 hrs by two-fold serial dilution method; format: functional; details: ATCC 10231, 18 h
# In short: (§2)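 MIC by twofold serial dilution on RPMI agar per CLSI. Final inoculum 10⁴ CFU/mL. Plates read after 18 h at 35 °C.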
# [5] = test system: Candida albicans; test: Antifungal activity against Candida albicans SN250 assessed as growth inhibition after 18 hrs by two-fold serial dilution method; format: functional; details: SN250, 18 h
# [6] = test system: Candida parapsilosis; test: Antifungal activity against Candida parapsilosis ATCC 22019 assessed as growth inhibition after 18 hrs by two-fold serial dilution method; format: functional; details: Lodderomyces parapsilosis, ATCC 22019, 18 h
# [7] = test system: Candida albicans; test: Antifungal activity against Candida albicans ATCC 90028 assessed as growth inhibition after 18 hrs by two-fold serial dilution method; format: functional; details: ATCC 90028, 18 h; in short: as §2
# [8] = test system: Candida albicans; test: Antifungal activity against Candida albicans SN250 assessed as inhibition of biofilm formation < MIC after 24 hrs by XTT reduction assay; format: functional, organism-based
# [9] = test system: Staphylococcus aureus; test: Antibacterial activity against Staphylococcus aureus NCTC 4163 assessed as growth inhibition after 18 hrs by two-fold serial dilution method; format: functional; details: NCTC 4163, 18 h; in short: as §1
# [10] = test system: Staphylococcus aureus; test: Antibacterial activity against Staphylococcus aureus ATCC 25923 assessed as growth inhibition after 18 hrs by two-fold serial dilution method; format: functional; details: ATCC 25923, 18 h; in short: as §1
# [11] = test system: Staphylococcus aureus; test: Antibacterial activity against Staphylococcus aureus ATCC 6538 assessed as growth inhibition after 18 hrs by two-fold serial dilution method; format: functional; details: ATCC 6538, 18 h; in short: as §1
# [12] = test system: Staphylococcus aureus; test: Antibacterial activity against Staphylococcus aureus ATCC 29213 assessed as growth inhibition after 18 hrs by two-fold serial dilution method; format: functional; details: ATCC 29213, 18 h; in short: as §1
# [13] = test system: Staphylococcus epidermidis; test: Antibacterial activity against Staphylococcus epidermidis ATCC 12228 assessed as growth inhibition after 18 hrs by two-fold serial dilution method; format: functional; details: ATCC 12228, 18 h; in short: as §1
# [14] = test system: Bacillus spizizenii; test: Antibacterial activity against Bacillus subtilis ATCC 6633 assessed as growth inhibition after 18 hrs by two-fold serial dilution method; format: functional; details: ATCC 6633, 18 h; in short: as §1
# [15] = test system: Micrococcus luteus; test: Antibacterial activity against Micrococcus luteus ATCC 9341 assessed as growth inhibition after 18 hrs by two-fold serial dilution method; details: ATCC 9341, 18 h
# [16] = test system: Candida albicans; test: Antifungal activity against Candida albicans SN250 assessed as […] at 2.4 to 625 ug/mL after 24 hrs by XTT reduction assay; format: functional, organism-based
# [17] = test system: KB; test: Cytotoxicity against human KB cells assessed as growth inhibition after 72 hrs by SRB assay; format: functional, cell-based
# In short: (§3)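 Cells were seeded at 10⁴/well in RPMI 1640/Opti-MEM (1:1) with 5% FBS, plus 0.01 mg/mL insulin for MCF-7, 24 h before dosing. Agents in water/medium were given at four tenfold final levels for 72 h. Cells were fixed with cold 50% TCA (1 h, 4 °C), stained with 0.4% SRB, cell-free blank. Triplicate wells, 3–5 repeats. IC50 relative to untreated control.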
# [18] = test system: BALB/3T3; test: Cytotoxicity against mouse BALB/3T3 cells assessed as growth inhibition after 72 hrs by SRB assay; format: cell-based; details: BALB/3T3, 72 h
# In short: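 Mouse fibroblasts were kept in Dulbecco medium with 10% FBS, L-glutamine and pyruvate, and seeded at 10⁴/well 24 h before dosing. Agents were given at four tenfold final levels for 72 h. Cells were TCA-fixed (50%, 4 °C, 1 h) and stained with 0.4% SRB in 1% acetic acid. Triplicate wells, 3–5 repeats. IC50 versus untreated cells.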
# [19] = test system: A549; test: Cytotoxicity against human A549 cells assessed as growth inhibition after 72 hrs by SRB assay; format: functional, cell-based; details: A549, 72 h; in short: as §3
# [20] = test system: MCF7; test: Cytotoxicity against human MCF7 cells assessed as growth inhibition after 72 hrs by SRB assay; format: functional, cell-based; details: MCF7, 72 h; in short: as §3
# [21] = test system: LoVo; test: Cytotoxicity against human LoVo cells assessed as growth inhibition after 72 hrs by SRB assay; format: functional, cell-based; in short: as §3
Compound,MIC [1],MIC [2],MIC [3],MIC [4],MIC [5],MIC [6],MIC [7],inhibition [8],MIC [9],MIC [10],MIC [11],MIC [12],MIC [13],MIC [14],MIC [15],inhibition [16],IC50 [17],IC50 [18],further results
Cc1c2c3cc(NC(=O)CN)ccc3nc-2n(C)c2ccccc12.Cl.Cl,50 µg/mL,100 µg/mL,6.25 µg/mL,25 µg/mL,15.6 µg/mL,25 µg/mL,50 µg/mL,Active,50 µg/mL,50 µg/mL,50 µg/mL,100 µg/mL,25 µg/mL,12.5 µg/mL,6.25 µg/mL,–,–,–,–
Cc1c2c3cc(NC(=O)[C@@H]4CCCN4)ccc3nc-2n(C)c2ccccc12.Cl.Cl,50 µg/mL,100 µg/mL,6.25 µg/mL,200 µg/mL,200 µg/mL,200 µg/mL,200 µg/mL,Active,12.5 µg/mL,50 µg/mL,12.5 µg/mL,50 µg/mL,12.5 µg/mL,12.5 µg/mL,6.25 µg/mL,–,–,–,–
Cc1c2c3ccccc3nc-2n(C)c2ccc(NC(=O)[C@@H](N)Cc3cnc[nH]3)cc12.Cl,> 200 µg/mL,> 200 µg/mL,> 200 µg/mL,> 200 µg/mL,250 µg/mL,> 200 µg/mL,> 200 µg/mL,–,> 200 µg/mL,> 200 µg/mL,> 200 µg/mL,> 200 µg/mL,> 200 µg/mL,> 200 µg/mL,> 200 µg/mL,inactive,3.88 µM,–,–
Cc1c2c3cc(NC(=O)[C@@H](N)Cc4cnc[nH]4)ccc3nc-2n(C)c2ccccc12.Cl,> 200 µg/mL,> 200 µg/mL,> 200 µg/mL,> 200 µg/mL,125 µg/mL,> 200 µg/mL,> 200 µg/mL,–,> 200 µg/mL,> 200 µg/mL,> 200 µg/mL,> 200 µg/mL,> 200 µg/mL,> 200 µg/mL,> 200 µg/mL,–,–,–,–
Cc1c2c3ccccc3nc-2n(C)c2ccccc12,100 µg/mL,200 µg/mL,50 µg/mL,12.5 µg/mL,12.5 µg/mL,12.5 µg/mL,12.5 µg/mL,Active,100 µg/mL,200 µg/mL,100 µg/mL,100 µg/mL,100 µg/mL,50 µg/mL,50 µg/mL,–,–,5.77 µM,–
Cc1c2c3ccccc3nc-2n(C)c2ccc(NC(=O)CNC(=O)CN)cc12.Cl,> 200 µg/mL,> 200 µg/mL,> 200 µg/mL,> 200 µg/mL,> 500 µg/mL,> 200 µg/mL,> 200 µg/mL,–,> 200 µg/mL,> 200 µg/mL,> 200 µg/mL,> 200 µg/mL,> 200 µg/mL,> 200 µg/mL,> 200 µg/mL,inactive,1.54 µM,2.11 µM,IC50 [19]: 1.44 µM; IC50 [20]: 4.11 µM; IC50 [21]: 1.17 µM
